Results: ChEMBL document CHEMBL1177721, “Cytotoxicity of artesunic acid homo- and heterodimer molecules toward sensitive and multidrug-resistant CCRF-CEM leukemia cells” (J Med Chem, 2010)
Calls of active or inactive are those of the source. The calls are words filed in the database; no cut-off is given here.

How the values were obtained:
Type in all cases: functional, cell-based
CCRF-CEM = experiment: Cytotoxicity against human CCRF-CEM by XTT assay
How it was run: (§1)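 XTT (tetrazolium cleavage by cellular dehydrogenases to formazan) read on plate reader. Cells kept in RPMI-1640 with 10% heat-inactivated FCS, 1% penicillin/streptomycin, 37 °C, 5% CO2. CEM/ADR5000 pulsed with 5000 ng/mL doxorubicin for 3 days every other week to keep P-glycoprotein overexpression. IC50 from dose-response curves, mean ± SD of two to three independent experiments, three parallel measurements each.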

ADR5000 cell line [1] = experiment: Cytotoxicity against human CEM/ADR5000 by XTT assay; how it was run: as §1
ADR5000 cell line [2] = experiment: Induction of apoptosis in human CEM/ADR5000 cells at 2 ug/mL after 48 hrs using propidium iodide staining by flow cytometry
ADR5000 cell line [3] = experiment: Increase in ROS generation in human CEM/ADR5000 cells at 0 01 ug/ml after 72 hrs using 2',7'-dichlorodihydrofluoresceine diacetate staining by flow cytometry
ADR5000 cell line [4] = experiment: Cell cycle arrest in human CEM/ADR5000 cells assessed as accumulation at G2/M phase 0.01 ug/ml after 48 hrs using propidium iodide staining by flow cytometry
How it was run: (§2)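 Nicoletti assay: cells were stained with propidium iodide and read by flow cytometry, counting 10 000 cells per sample. Cells were grown in RPMI-1640 with 10% heat-inactivated FCS and 1% penicillin/streptomycin at 37 °C under 5% CO2. To keep P-glycoprotein overexpressed, CEM/ADR5000 cells were given 5000 ng/mL doxorubicin for 3 days every other week.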

ADR5000 cell line [5] = experiment: Cell cycle arrest in human CEM/ADR5000 cells assessed as accumulation at G0/G1 phase 10 ug/ml after 48 hrs using propidium iodide staining by flow cytometry; how it was run: as §2
ADR5000 cell line [6] = experiment: Cell cycle arrest in human CEM/ADR5000 cells assessed as accumulation at G0/G1 phase 1 ug/ml after 48 hrs using propidium iodide staining by flow cytometry
ADR5000 cell line [7] = experiment: Increase in ROS generation in human CEM/ADR5000 cells at 0 001 ug/ml after 24 hrs using 2',7'-dichlorodihydrofluoresceine diacetate staining by flow cytometry
How it was run: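 Intracellular ROS measured by H2DCFDA staining and flow cytometry. Cells at 5 × 10^5 cells/mL exposed to a range of concentrations, sampled at 6, 24, 48 and 72 h. Fluorescence histograms overlaid on untreated controls. Levels normalised to the median of three nontreated controls.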

ADR5000 cell line [8] = experiment: Increase in ROS generation in human CEM/ADR5000 cells at 1 ug/ml after 6 hrs 2',7'-dichlorodihydrofluoresceine diacetate staining by flow cytometry
ADR5000 cell line [9] = experiment: Induction of apoptosis in human CEM/ADR5000 cells at 1 ug/mL after 24 hrs using propidium iodide staining by flow cytometry; how it was run: as §2

Compound | IC50 (CCRF-CEM) | IC50 (ADR5000 cell line [1]) | other results
C=C(C)[C@@H]1CC[C@]2(COC(=O)CCC(=O)O[C@@H]3O[C@@H]4O[C@@]5(C)CC[C@H]6[C@H](C)CC[C@@H]([C@H]3C)[C@@]46OO5)CC[C@]3(C)[C@H](CC[C@@H]4[C@@]5(C)CC[C@H](OC(=O)CCC(=O)O[C@@H]6O[C@@H]7O[C@@]8(C)CC[C@H]9[C@H](C)CC[C@@H]([C@H]6C)[C@@]79OO8)C(C)(C)[C@@H]5CC[C@]43C)[C@@H]12 | 42.9 µM | 42.1 µM | 
C[C@H]1[C@H](OC(=O)CCC(=O)O)O[C@@H]2O[C@@]3(C)CC[C@H]4[C@H](C)CC[C@@H]1[C@@]24OO3 [ARTESUNATE] | 1.8 µM | 1.2 µM | Activity (ADR5000 cell line [2]): Active; Activity (ADR5000 cell line [3]): Active; Activity (ADR5000 cell line [4]): Active; Activity (ADR5000 cell line [5]): Active
C[C@H]1[C@H](OC(=O)CCC(=O)NCCCNC(=O)CCC(=O)O[C@@H]2O[C@@H]3O[C@@]4(C)CC[C@H]5[C@H](C)CC[C@@H]([C@H]2C)[C@@]35OO4)O[C@@H]2O[C@@]3(C)CC[C@H]4[C@H](C)CC[C@@H]1[C@@]24OO3 | 1.2 µM | 0.2 µM | Activity (ADR5000 cell line [6]): Active; Activity (ADR5000 cell line [2]): Active; Activity (ADR5000 cell line [7]): Active
C[C@@H]1CC[C@H]2[C@@H](C)C(=O)O[C@@H]3O[C@@]4(C)CC[C@@H]1[C@]32OO4 [ARTEMISININ] | 36.9 µM | 26.9 µM | 
C=C(C)[C@@H]1CC[C@]2(COC(C)=O)CC[C@]3(C)[C@H](CC[C@@H]4[C@@]5(C)CC[C@H](OC(=O)CCC(=O)O[C@@H]6O[C@@H]7O[C@@]8(C)CC[C@H]9[C@H](C)CC[C@@H]([C@H]6C)[C@@]79OO8)C(C)(C)[C@@H]5CC[C@]43C)[C@@H]12 | 31.9 µM | 20.8 µM | 
COc1cccc2c1C(=O)c1c(O)c3c(c(O)c1C2=O)C[C@@](O)(C(=O)CO)C[C@@H]3O[C@H]1C[C@H](N)[C@H](O)[C@H](C)O1 [DOXORUBICIN] | 0.0369 µM | > 5.2 µM | Activity (ADR5000 cell line [8]): inactive; Activity (ADR5000 cell line [9]): Active
C=C(C)[C@@H]1CC[C@]2(COC(=O)CCC(=O)O[C@@H]3O[C@@H]4O[C@@]5(C)CC[C@H]6[C@H](C)CC[C@@H]([C@H]3C)[C@@]46OO5)CC[C@]3(C)[C@H](CC[C@@H]4[C@@]5(C)CC[C@H](O)C(C)(C)[C@@H]5CC[C@]43C)[C@@H]12 | 9.7 µM | 11.9 µM | 
C=C(C)[C@@H]1CC[C@]2(CO)CC[C@]3(C)[C@H](CC[C@@H]4[C@@]5(C)CC[C@H](O)C(C)(C)[C@@H]5CC[C@]43C)[C@@H]12 [BETULIN] | 50.8 µM | 56.5 µM | 
